In data set [1] the test system is Metrazol-induced clonic seizures. Kind of data set: Subcutaneous Metrazol seizure threshold test. Format: in vivo, mice. The settings on record: for scMET (30) N/F, animals active over tested: 30 mg/kg; for scMET (100) N/F, animals active over tested: 100 mg/kg; for scMET (300) N/F, animals active over tested: 300 mg/kg.
Data set [2] concerns the target Dopamine Transporter (DAT) (Homo sapiens, UniProt Q01959). Kind of data set: NIMH-PDSP radioligand binding, DAT.
In data set [3] the target is T1, Sigma2 (Rattus norvegicus, UniProt Q5U3Y7).
T1 sequence (Q5U3Y7 1-176): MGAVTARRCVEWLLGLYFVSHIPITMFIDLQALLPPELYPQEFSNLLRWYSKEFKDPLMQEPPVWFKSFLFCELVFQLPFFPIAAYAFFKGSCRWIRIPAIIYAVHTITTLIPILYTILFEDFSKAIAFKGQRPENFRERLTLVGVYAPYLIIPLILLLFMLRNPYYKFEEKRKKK
Kind of data set: NIMH-PDSP radioligand binding, Sigma-2.

Data set [4] has as its target μ- opioid receptors (MOR) (Homo sapiens, UniProt P35372). The data set can be described thus: NIMH-PDSP radioligand binding, MOR.
The target of data set [5] is Norepinephrine Transporter (NET) (Homo sapiens, UniProt P23975). The data set can be described thus: NIMH-PDSP radioligand binding, NET.
Chain of Norepinephrine Transporter (NET) (P23975 whole entry): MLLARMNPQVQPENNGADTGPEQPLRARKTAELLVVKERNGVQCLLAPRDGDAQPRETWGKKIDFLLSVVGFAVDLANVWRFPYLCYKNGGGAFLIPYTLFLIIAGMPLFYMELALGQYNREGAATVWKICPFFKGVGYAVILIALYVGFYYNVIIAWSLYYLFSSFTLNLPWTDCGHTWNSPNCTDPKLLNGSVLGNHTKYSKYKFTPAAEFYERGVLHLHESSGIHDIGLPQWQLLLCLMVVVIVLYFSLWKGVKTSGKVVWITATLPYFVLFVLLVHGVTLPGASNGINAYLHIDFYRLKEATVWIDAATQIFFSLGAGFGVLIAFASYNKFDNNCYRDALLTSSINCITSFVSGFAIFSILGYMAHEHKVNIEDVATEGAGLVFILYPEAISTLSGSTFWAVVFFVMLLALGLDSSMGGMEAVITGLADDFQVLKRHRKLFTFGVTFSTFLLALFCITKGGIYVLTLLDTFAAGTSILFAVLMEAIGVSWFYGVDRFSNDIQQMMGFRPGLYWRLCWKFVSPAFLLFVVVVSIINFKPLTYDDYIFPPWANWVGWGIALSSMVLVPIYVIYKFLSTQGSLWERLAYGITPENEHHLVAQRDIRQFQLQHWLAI
Data set [6] concerns the target κ- opioid receptors (KOR) (Rattus norvegicus, UniProt P34975). Kind of data set: NIMH-PDSP radioligand binding, KOR.
Data set [7] relates to mice. Kind of data set: Acute toxicity, minimal motor impairment. It counts as in vivo. The note with it: for TOX (30) N/F, animals toxic over tested / TOX (100) N/F, animals toxic over tested / TOX (300) N/F, animals toxic over tested: rotorod; for TOX (30) N/F, animals toxic over tested: 30 mg/kg. A general note: Falling from the rotarod earlier than controls is read as motor impairment.

For data set [8], the target named is Serotonin 2A (5-HT2A) (Homo sapiens, UniProt P28223). Kind of data set: NIMH-PDSP radioligand binding, 5-HT2A.
Chain of Serotonin 2A (5-HT2A) (P28223 whole entry): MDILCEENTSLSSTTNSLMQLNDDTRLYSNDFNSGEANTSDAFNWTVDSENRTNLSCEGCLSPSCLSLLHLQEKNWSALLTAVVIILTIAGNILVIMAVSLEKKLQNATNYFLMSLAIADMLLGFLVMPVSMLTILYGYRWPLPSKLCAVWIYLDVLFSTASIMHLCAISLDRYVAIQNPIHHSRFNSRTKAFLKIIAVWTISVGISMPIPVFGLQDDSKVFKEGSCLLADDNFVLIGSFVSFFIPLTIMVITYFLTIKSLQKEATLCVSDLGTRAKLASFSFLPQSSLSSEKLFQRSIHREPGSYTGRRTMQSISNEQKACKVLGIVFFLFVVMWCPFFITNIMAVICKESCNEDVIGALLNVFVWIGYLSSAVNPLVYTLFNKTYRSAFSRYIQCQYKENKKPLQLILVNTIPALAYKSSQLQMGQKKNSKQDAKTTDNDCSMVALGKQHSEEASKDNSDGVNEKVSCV
Data set [9] has as its system PCP site of the NMDA receptor complex. The data set can be described thus: [3H]. Format: binding, rat. The settings on record: for % inhibition of 1 nM [3H] (+)-MK-801: compound at 10 μM (10,000 nM); for IC50: rat forebrain homogenate, 1 nM (+)-[3H]MK-801; for Ki: read-out: NMDA affinity Ki, calculated by Cheng and Prusoff equation. The gist of the method:
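Washed rat forebrain homogenate (30 ug/mL protein) in 10 mM HEPES, pH 7.4, with 1 nM (+)-[3H]MK-801, 100 uM glutamate, 30 uM glycine and varied competitor concentrations. Nonspecific binding was set with 30 uM (+)-MK-801. Incubation ran 2 h at room temperature, then vacuum filtration onto GF/B filters, three buffer washes and scintillation counting.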

Data set [10] concerns the target Serotonin Transporter (SERT) (Homo sapiens, UniProt P31645). Kind of data set: NIMH-PDSP radioligand binding, SERT.
Data set [11] relates to MES-induced seizures. The data set can be described thus: Maximal electroshock. Format: in vivo, mice. The note with it: for MES (30) N/F, animals active over tested: 30 mg/kg i.p.; for MES (100) N/F, animals active over tested: 100 mg/kg i.p.; for MES neuroprotective activity (in words): mouse, in vivo. The method, boiled down:
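Mice received test compound i.p. at 30, 100 or 300 mg/kg in 0.01 ml/g and were tested at various intervals after dosing. Corneal electrodes primed with 0.5% tetracaine HCl electrolyte delivered 60 Hz alternating current, 50 mA, for 0.2 s. An animal counted as protected when the hindlimb tonic extensor component was abolished. Results are scored as animals protected over tested.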
Background: In the maximal electroshock model the usual endpoint is tonic extension of the hind limbs.

The target in data set [12] is Sigma1 (Rattus norvegicus, UniProt Q9R0C9). Kind of data set: NIMH-PDSP radioligand binding, Sigma-1.
Chain of Sigma1 (Q9R0C9 whole entry): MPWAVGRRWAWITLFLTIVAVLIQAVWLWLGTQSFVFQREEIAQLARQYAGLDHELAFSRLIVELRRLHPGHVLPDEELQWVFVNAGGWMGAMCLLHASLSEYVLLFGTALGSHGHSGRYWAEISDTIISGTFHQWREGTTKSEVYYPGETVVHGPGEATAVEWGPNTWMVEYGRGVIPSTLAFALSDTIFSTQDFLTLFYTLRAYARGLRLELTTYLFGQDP
Data set [13] addresses Dopamine 2 (D2) (Homo sapiens, UniProt P14416). The data set can be described thus: NIMH-PDSP radioligand binding, D2.
The target in data set [14] is Dopamine 1 (D1) (Homo sapiens, UniProt P21728). Kind of data set: NIMH-PDSP radioligand binding, D1.
Chain of Dopamine 1 (D1) (P21728 whole entry): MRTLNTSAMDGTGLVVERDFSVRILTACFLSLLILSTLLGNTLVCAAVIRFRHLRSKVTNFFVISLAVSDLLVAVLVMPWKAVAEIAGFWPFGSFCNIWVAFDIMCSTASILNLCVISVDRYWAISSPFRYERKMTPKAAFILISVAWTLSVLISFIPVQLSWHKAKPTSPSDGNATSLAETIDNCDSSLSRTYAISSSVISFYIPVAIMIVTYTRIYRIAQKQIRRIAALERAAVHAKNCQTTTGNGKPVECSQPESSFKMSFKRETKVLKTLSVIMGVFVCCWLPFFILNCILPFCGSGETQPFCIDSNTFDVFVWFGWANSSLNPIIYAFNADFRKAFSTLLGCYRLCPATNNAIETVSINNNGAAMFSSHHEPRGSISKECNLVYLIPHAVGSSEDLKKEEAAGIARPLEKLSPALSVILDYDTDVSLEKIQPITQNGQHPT

Entries after “also recorded” stand apart in the source; their conditions may differ. Like-named read-outs stand apart in the source and are kept apart here.

The Ki is a dissociation constant, usually derived from enzyme kinetics or from competition with a known ligand. What is called IC50 is the point on the concentration scale where inhibition reaches its midpoint. A lower IC50 goes with higher potency. Broadly, the Kd is the concentration at which binding is half-saturated.

Chain of Serotonin Transporter (SERT) (P31645 whole entry): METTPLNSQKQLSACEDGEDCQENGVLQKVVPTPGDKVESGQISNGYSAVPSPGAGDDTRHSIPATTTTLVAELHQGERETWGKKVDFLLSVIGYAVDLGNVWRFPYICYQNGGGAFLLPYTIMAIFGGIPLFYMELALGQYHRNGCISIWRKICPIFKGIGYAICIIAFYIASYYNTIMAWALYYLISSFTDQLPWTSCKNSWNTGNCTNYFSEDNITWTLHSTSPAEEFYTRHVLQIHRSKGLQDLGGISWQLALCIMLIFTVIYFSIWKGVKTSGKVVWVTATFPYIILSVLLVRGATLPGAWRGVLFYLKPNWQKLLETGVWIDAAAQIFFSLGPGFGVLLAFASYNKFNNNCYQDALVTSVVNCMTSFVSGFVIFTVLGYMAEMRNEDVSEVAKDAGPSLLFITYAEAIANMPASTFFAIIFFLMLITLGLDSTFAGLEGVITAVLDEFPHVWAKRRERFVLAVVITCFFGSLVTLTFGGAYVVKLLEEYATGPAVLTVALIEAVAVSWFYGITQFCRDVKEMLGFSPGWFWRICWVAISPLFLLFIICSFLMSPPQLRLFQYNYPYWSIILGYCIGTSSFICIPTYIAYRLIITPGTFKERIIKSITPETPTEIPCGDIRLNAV
Chain of Dopamine Transporter (DAT) (Q01959 whole entry): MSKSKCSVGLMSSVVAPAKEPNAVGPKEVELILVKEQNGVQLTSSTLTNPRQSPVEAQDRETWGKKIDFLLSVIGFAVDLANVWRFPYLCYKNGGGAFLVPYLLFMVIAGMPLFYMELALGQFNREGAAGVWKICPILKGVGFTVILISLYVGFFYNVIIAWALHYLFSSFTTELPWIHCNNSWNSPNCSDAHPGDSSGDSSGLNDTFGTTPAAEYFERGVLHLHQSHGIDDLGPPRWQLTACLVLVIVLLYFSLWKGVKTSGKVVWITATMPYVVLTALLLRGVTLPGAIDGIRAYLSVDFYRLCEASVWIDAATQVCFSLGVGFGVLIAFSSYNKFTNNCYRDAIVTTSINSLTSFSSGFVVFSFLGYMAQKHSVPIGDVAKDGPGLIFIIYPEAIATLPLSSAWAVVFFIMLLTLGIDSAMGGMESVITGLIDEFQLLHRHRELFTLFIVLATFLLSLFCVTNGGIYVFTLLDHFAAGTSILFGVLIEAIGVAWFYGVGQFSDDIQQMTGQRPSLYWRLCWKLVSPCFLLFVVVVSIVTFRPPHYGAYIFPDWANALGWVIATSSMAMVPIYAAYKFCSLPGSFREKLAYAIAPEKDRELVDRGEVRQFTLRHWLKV
Chain of κ- opioid receptors (KOR) (P34975 whole entry): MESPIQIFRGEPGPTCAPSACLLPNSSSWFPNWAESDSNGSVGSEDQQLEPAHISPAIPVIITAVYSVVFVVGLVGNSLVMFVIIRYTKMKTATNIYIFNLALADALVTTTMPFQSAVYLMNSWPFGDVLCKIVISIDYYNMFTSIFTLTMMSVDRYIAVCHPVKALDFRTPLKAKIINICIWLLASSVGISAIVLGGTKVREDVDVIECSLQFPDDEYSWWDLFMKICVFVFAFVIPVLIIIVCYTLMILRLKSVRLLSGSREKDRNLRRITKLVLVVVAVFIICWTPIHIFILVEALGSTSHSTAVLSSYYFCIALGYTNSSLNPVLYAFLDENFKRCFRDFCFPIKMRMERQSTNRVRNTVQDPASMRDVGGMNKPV
Chain of μ- opioid receptors (MOR) (P35372 whole entry): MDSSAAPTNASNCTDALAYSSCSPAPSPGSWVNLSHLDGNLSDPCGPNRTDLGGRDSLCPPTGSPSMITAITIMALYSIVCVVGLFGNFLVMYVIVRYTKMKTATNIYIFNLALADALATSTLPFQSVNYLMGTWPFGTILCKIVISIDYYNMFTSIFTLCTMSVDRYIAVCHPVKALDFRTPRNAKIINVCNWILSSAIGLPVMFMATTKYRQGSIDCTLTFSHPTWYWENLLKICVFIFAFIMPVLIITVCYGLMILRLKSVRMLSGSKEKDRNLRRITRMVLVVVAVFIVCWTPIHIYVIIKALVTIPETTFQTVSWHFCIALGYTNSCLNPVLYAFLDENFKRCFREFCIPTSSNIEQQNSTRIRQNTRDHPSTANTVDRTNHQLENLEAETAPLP
Chain of Dopamine 2 (D2) (P14416 whole entry): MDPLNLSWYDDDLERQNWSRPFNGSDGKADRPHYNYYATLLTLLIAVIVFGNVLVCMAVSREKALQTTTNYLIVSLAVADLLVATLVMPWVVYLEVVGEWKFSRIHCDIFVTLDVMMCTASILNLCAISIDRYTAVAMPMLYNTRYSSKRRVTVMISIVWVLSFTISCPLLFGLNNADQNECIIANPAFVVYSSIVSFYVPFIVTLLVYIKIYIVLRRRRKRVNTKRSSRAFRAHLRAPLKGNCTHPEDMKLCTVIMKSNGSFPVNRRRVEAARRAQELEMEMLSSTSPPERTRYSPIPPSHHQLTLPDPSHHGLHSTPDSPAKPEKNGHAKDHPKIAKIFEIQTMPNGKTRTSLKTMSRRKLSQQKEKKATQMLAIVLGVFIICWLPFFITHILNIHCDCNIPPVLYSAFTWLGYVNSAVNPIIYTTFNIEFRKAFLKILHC

As to `NC1(c2ccccc2)CC2CCC1C2` (stereo not drawn) [Compound 4a, 2-phenylbicyclo[2.2.1]heptan-2-amine], the “scMET (30) N/F, animals active over tested” value (from here on “scMET (30) N/F … over tested”) in data set [1] (0.5 h) and in data set [1] (4.0 h) was 0/1 0/1 each time. Besides, the “scMET (100) N/F, animals active over tested” value (from here on “scMET (100) N/F … over tested”) in data set [1] (0.5 h) and in [1] (4.0 h) was 0/1 0/1 in each case. In addition, the Ki is more than 10 µM in [2]; 0.995 µM in [3]; more than 10 µM in data set [4]; more than 10 µM in data set [5]; more than 10 µM in [6]; more than 10 µM in [8]. Also, the inhibition constant Ki is 8.45 µM in data set [9]; more than 10 µM in data set [10]; 2.2 µM in data set [12]; more than 10 µM in data set [13]; more than 10 µM in [14]. Besides, the TOX comments result is “Severe Tremors, Death following clonic seizure” in data set [7] (100 mg/kg, 0.5 h) and “Death” in data set [7] (300 mg/kg, 0.5 h). The entries for the “TOX (30) N/F, animals toxic over tested” value in data set [7] (0.5 h) and in data set [7] (4.0 h) were 0/4 and 0/2, respectively. Besides, the “TOX (100) N/F, animals toxic over tested” value is given as 8/8 in [7] (100 mg/kg, 0.5 h) and 0/2 in [7] (100 mg/kg, 4.0 h). Further, in [7] (300 mg/kg, 0.5 h), the “TOX (300) N/F, animals toxic over tested” value is listed as 4/4 /. The “% inhibition of 1 nM [3H] (+)-MK-801” value in data set [9] is “greater than 90%”. The compound also returned a 50% inhibitory concentration (IC50) in data set [9] of 13.3 ± 0.63 µM. The “MES (30) N/F, animals active over tested” value in data set [11] (0.5 h) and in data set [11] (4.0 h) was 0/1 0/1 throughout. The “MES (100) N/F, animals active over tested” value (shortened to “MES (100) N/F … over tested”) in [11] (4.0 h) is 1/1.

With `NC1(c2ccc(F)cc2)CC2CCC1C2` (stereo not drawn) [Compound 4b, 2-(4-fluorophenyl)bicyclo[2.2.1]heptan-2-amine], the “scMET (30) N/F … over tested” value in [1] (0.5 h) and in data set [1] (4.0 h) was 0/1 0/1 in each case. Also, the “scMET (100) N/F … over tested” value in data set [1] (0.5 h) and in [1] (4.0 h) was 0/1 0/1 throughout. Besides, the inhibition constant Ki in data set [2], in [3], in data set [4], in data set [5], in data set [6] and in data set [8] was more than 10 µM throughout. Besides, the Ki in data set [10], in data set [12], in data set [13] and in data set [14] was more than 10 µM each time. Also, the TOX comments entry is recorded as “Severe Tremors, Clonic seizures” in [7] (100 mg/kg, 0.5 h) and “Death following clonic seizure” in [7] (300 mg/kg, 0.5 h). For the same compound, the figures for the “TOX (30) N/F, animals toxic over tested” value in data set [7] (0.5 h) and in data set [7] (4.0 h) were 0/4 and 0/2, respectively. Besides, the “TOX (100) N/F, animals toxic over tested” value in [7] (100 mg/kg, 0.5 h) was 8/8; in data set [7] (100 mg/kg, 4.0 h), 0/4. The “TOX (300) N/F, animals toxic over tested” value in data set [7] (300 mg/kg, 0.5 h) is on record as 4/4 /. Further, the “MES (30) N/F, animals active over tested” value in data set [11] (0.5 h) and in [11] (4.0 h) was 0/1 0/1 throughout. The “MES (100) N/F … over tested” value is given as 3/3 in data set [11] (0.5 h) and 0/3 in data set [11] (4.0 h).

As to `c1ccc(C2(NCCN3CCCCC3)CC3CCC2C3)cc1` (stereo not drawn) [Compound 5a, 2-Phenyl-N-(2-(piperidin-1-yl)ethyl)bicyclo[2.2.1]heptan-2-amine], the “scMET (30) N/F … over tested” value in [1] (0.5 h) and in data set [1] (4.0 h) was 0/1 0/1 throughout. Moreover, the “scMET (100) N/F … over tested” value in [1] (0.5 h) and in data set [1] (4.0 h) was 0/1 0/1 each time. For the same compound, the inhibitory constant (Ki) in data set [2] was more than 10 µM; in data set [3], more than 10 µM; in data set [4] it was more than 10 µM; in data set [5], more than 10 µM; in [6], 0.876 µM; in data set [8], 2.64 µM. The inhibitory constant (Ki) in data set [9] is 5.28 µM; in data set [10] it was more than 10 µM; in data set [12] it was more than 10 µM; in data set [13], more than 10 µM; in [14], more than 10 µM. The TOX comments entry in data set [7] (100 mg/kg, 0.5 h) is listed as “Clonic seizures”; in data set [7] (300 mg/kg, 0.5 h), “Death”. Moreover, the “toxicity profile (in words)” value in [7] (mouse, in vivo) is listed as “acceptable toxicity profile”. For the same compound, the “TOX (30) N/F, animals toxic over tested” value in data set [7] (0.5 h) is 0/4; in data set [7] (4.0 h), 0/2. The “TOX (100) N/F, animals toxic over tested” value in data set [7] (100 mg/kg, 0.5 h) is given as 8/8; in data set [7] (100 mg/kg, 4.0 h), 0/4. In addition, the “TOX (300) N/F, animals toxic over tested” value in data set [7] (300 mg/kg, 0.5 h) is 4/4 /. Further, in data set [9], the “affinity for NMDA (in words)” value was “highest affinity for NMDA”. Moreover, the “% inhibition of 1 nM [3H] (+)-MK-801” value in data set [9] was “greater than 90%”. Moreover, 7.86 ± 1.64 µM corresponded to half-maximal inhibition in [9] (IC50). The “MES (30) N/F, animals active over tested” value in data set [11] (0.5 h) and in data set [11] (4.0 h) was 0/1 0/1 each time. Also, in data set [11] (100 mg/kg), the “MES protection (in words)” value was “MES neuroprotection activity”. For the same compound, the entries for the “MES (100) N/F … over tested” value in data set [11] (0.5 h) and in data set [11] (4.0 h) were 3/3 and 1/3, respectively. The “MES neuroprotective activity (in words)” value in data set [11] is “greatest degree of protection from MES induced neural damage and death”.

In the case of `c1ccc(C2(NCCN3CCOCC3)CC3CCC2C3)cc1` (stereo not drawn) [Compound 5c, N-(2-morpholinoethyl)-2-phenylbicyclo [2.2.1] heptan-2-amine], the “scMET (30) N/F … over tested” value in data set [1] (0.5 h) and in [1] (4.0 h) was 0/1 0/1 in each case. Moreover, the “scMET (100) N/F … over tested” value in data set [1] (0.5 h) and in data set [1] (4.0 h) was 0/1 0/1 in each case. Further, the “scMET (300) N/F, animals active over tested” value is reported as 0/1 in data set [1] (0.5 h) and 0/0 in data set [1] (4.0 h). Further, the inhibition constant Ki in data set [2] is 2.57 µM; in data set [3] it was more than 10 µM; in [4], more than 10 µM; in data set [5], more than 10 µM; in data set [6], 0.988 µM; in data set [8] it was more than 10 µM. Further, the inhibition constant (Ki) in [10], in data set [12], in data set [13] and in data set [14] was more than 10 µM in each case. For the same compound, the TOX comments result in data set [7] (100 mg/kg, 0.5 h) was “Clonic seizures”; in data set [7] (300 mg/kg, 0.5 h), “Death following clonic seizure; also recorded: Clonic seizures”; in [7] (300 mg/kg, 4 h), “Death”. Further, the results for the “TOX (30) N/F, animals toxic over tested” value in [7] (0.5 h) and in data set [7] (4.0 h) were 0/4 and 0/2, respectively. Further, the “TOX (100) N/F, animals toxic over tested” value is 6/8 in data set [7] (100 mg/kg, 0.5 h) and 0/4 in [7] (100 mg/kg, 4.0 h). For the same compound, the “TOX (300) N/F, animals toxic over tested” value in data set [7] (300 mg/kg, 0.5 h) is on record as 4/4; in data set [7] (300 mg/kg, 4.0 h) it was 1/1. For the same compound, the “affinity for NMDA (in words)” value in data set [9] is on record as “did not exhibit significant affinity”. In addition, the “MES (30) N/F, animals active over tested” value in data set [11] (0.5 h) and in data set [11] (4.0 h) was 0/1 0/1 throughout. Besides, the “MES (100) N/F … over tested” value in data set [11] (0.5 h) is on record as 2/3; in [11] (4.0 h), 0/3. The “MES neuroprotective activity (in words)” value in data set [11] is listed as “displayed MES neuroprotective activity”.

Regarding (+)-MK-801 [reference compound], in data set [9] (read-out: Kd for (+)-MK-801 binding, saturation conditions, homologous binding assay), the equilibrium dissociation constant (Kd) was 0.00175 µM. Further, the Ki in data set [9] (reference) was 0.00136 µM.

These data come from PMC3115441 (Chemical biology & drug design, 2011).
